{
  "source": "ChEMBL document CHEMBL4513216",
  "about": "“Probing the Open Global Health Chemical Diversity Library for Multistage-Active Starting Points for Next-Generation Antimalarials” (ACS Infect Dis, 2020)",
  "data": [
    {"assay": "Toxicity liver stage against HepG2, at 10uM", "assay_type": "cell-based", "set-up": "test concentration 10 uM, cell line HepG2-A16-CD81EGFP", "conditions": "human, HepG2-A16-CD81EGFP cells; read-out: INHIBITION", "how_it_was_run": "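Uninfected HepG2-A16-CD81EGFP cells, 3 × 10^3 per well, 1536-well, plated on prespotted compound at 10 μM final, parasite-free screening media added to match infected plates; puromycin 10 μM positive, DMSO 0.5% negative; run in parallel with 48 h PbLuc assay at 37 °C, 5% CO2; viability by CellTiter-Glo luminescence, normalized to controls.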", "units": {"cytotoxicity at 10 µM": "%"}, "values": [
      {"compound": "O=C(CN1CCCC1)Nc1c2c(cc3c1CCC3)CCC2", "cytotoxicity at 10 µM": -2.1},
      {"compound": "O=C1NCCCCC1Sc1nnc(C2CC2)n1C1CC1", "note": "(stereo unspecified)", "cytotoxicity at 10 µM": -6},
      {"compound": "O=C1C[C@@H]2CCN(Cc3ccccc3)C[C@@H]2CCN1C1CCCCC1", "cytotoxicity at 10 µM": 5.17},
      {"compound": "CC(C)(C)C(=O)N1CC[C@H]2NC(=O)N(c3ccc(F)cc3)C(=O)[C@H]21", "cytotoxicity at 10 µM": -1.72},
      {"compound": "CCN(CC)S(=O)(=O)c1ccc2c(c1)N(Cc1cccnc1)C(=O)CS2", "cytotoxicity at 10 µM": 1.82},
      {"compound": "CN(C)c1no[n+]([O-])c1-c1ccccc1", "cytotoxicity at 10 µM": 15.8},
      {"compound": "Cc1c(C2SCC(=O)Nc3c2cnn3C(C)(C)C)cnn1C", "note": "(stereo unspecified)", "cytotoxicity at 10 µM": -1.21},
      {"compound": "O=C(NC1(c2nc(C3CC3)no2)CCCCC1)c1ccncc1", "cytotoxicity at 10 µM": -7.12},
      {"compound": "Cc1nc(N2CCCC2)nc(C)c1NS(=O)(=O)c1ccccc1F", "cytotoxicity at 10 µM": -3.92},
      {"compound": "Cc1ccccc1C(=O)N1CCC2(CCC(C(=O)NCC3CC3)O2)CC1", "note": "(stereo unspecified)", "cytotoxicity at 10 µM": -3.28},
      {"compound": "CCn1nnc2c1CCN(S(C)(=O)=O)C2COCc1ccccc1", "note": "(stereo unspecified)", "cytotoxicity at 10 µM": 0.196},
      {"compound": "CC(C)CC(=O)N1CCCn2cnc(CNS(C)(=O)=O)c2C1", "cytotoxicity at 10 µM": -1.22},
      {"compound": "CC(=O)N1CCN(C(=O)NC(C)C)CC2(CC(=O)N(C)C2)C1", "note": "(stereo unspecified)", "cytotoxicity at 10 µM": -4.13},
      {"compound": "CCCc1nc(N2CCSCC2)c2c(n1)c(C)nn2CC", "cytotoxicity at 10 µM": 8.05},
      {"compound": "CNc1cc(C2CN(Cc3coc(C)n3)CCO2)nc(C)n1", "note": "(stereo unspecified)", "cytotoxicity at 10 µM": -11.1},
      {"compound": "O=C(N[C@@H]1CCC[C@@H](N2CCOCC2)[C@@H]1O)c1cc2ccccc2[nH]1", "cytotoxicity at 10 µM": -26.9},
      {"compound": "CC(C)(C)CC(=O)N1CCC(c2nn(CCN)c3nccnc23)C1", "note": "(stereo unspecified)", "cytotoxicity at 10 µM": -20.9},
      {"compound": "CN(C)C(=O)c1cccc(NC(=O)Cc2cc(F)ccc2F)n1", "cytotoxicity at 10 µM": -2.64},
      {"compound": "CCCN(CCC)C(=O)c1sc(C)nc1C", "cytotoxicity at 10 µM": 3.05},
      {"compound": "CCC(CC)c1cc(C(=O)N2CCN(CC(N)=O)CC2)on1", "cytotoxicity at 10 µM": -4.97},
      {"compound": "CCN(CC)CCn1cc(NC(=O)c2ccccc2OC)cn1", "cytotoxicity at 10 µM": 7.04},
      {"compound": "O=S1(=O)CCC(c2nnc(-c3cnc4onc(C5CC5)c4c3)o2)C1", "note": "(stereo unspecified)", "cytotoxicity at 10 µM": 5.89},
      {"compound": "COCCCN(C)c1nc(-c2ccncc2)nc(C)c1C", "cytotoxicity at 10 µM": 2.8},
      {"compound": "O=C(CS(=O)(=O)c1cccc[n+]1[O-])NC1CCCc2ccccc21", "note": "(stereo unspecified)", "cytotoxicity at 10 µM": -3.46},
      {"compound": "CCc1nnc2n1CCN(C(=O)CCOc1cc(C)ccc1C)C2", "cytotoxicity at 10 µM": -11.3},
      {"compound": "CCOc1cccc(C(C)NC(=O)N2CCC3(CC2)OCCO3)c1", "note": "(stereo unspecified)", "cytotoxicity at 10 µM": 0.322},
      {"compound": "CCN(CC)c1ncc(CNC2CCc3nc(C(C)C)nn3C2)s1", "note": "(stereo unspecified)", "cytotoxicity at 10 µM": 4.24},
      {"compound": "CN(CCN1CCOCC1)C(=O)CCc1ccc(C(F)(F)F)cc1", "cytotoxicity at 10 µM": -1.3},
      {"compound": "CNc1cc(N2CCCC2CNCc2cccnc2)ncn1", "note": "(stereo unspecified)", "cytotoxicity at 10 µM": -11.5},
      {"compound": "O=S(=O)(CCO)Cc1ccc(OCC(F)(F)F)cc1", "cytotoxicity at 10 µM": 2.23},
      {"compound": "CN(c1ncnc2c1CCC2)C1CCCN(c2cccnn2)C1", "note": "(stereo unspecified)", "cytotoxicity at 10 µM": 1.72},
      {"compound": "CC(=O)N(CCc1ccccc1)CC(=O)NC1(C#N)CC1", "cytotoxicity at 10 µM": 1.09},
      {"compound": "COCCN1CCC(Nc2c(F)cc(C#N)cc2F)CC1", "cytotoxicity at 10 µM": -5.41},
      {"compound": "CC(C)CN(CC(O)c1ccc(F)cc1)C(=O)c1csnn1", "note": "(stereo unspecified)", "cytotoxicity at 10 µM": 2.83},
      {"compound": "C[S+]([O-])CCNC(=O)Nc1cc(F)ccc1-n1cccn1", "note": "(stereo unspecified)", "cytotoxicity at 10 µM": -20.9},
      {"compound": "O=C(CCc1ccsc1)Nc1cnccc1O", "cytotoxicity at 10 µM": 9.56},
      {"compound": "COc1cccc(CN(C)Cc2cccc(C#N)c2)c1OC", "cytotoxicity at 10 µM": -7.82},
      {"compound": "O=S(=O)(CCNCc1ccc2c(c1)CCO2)N1CCOCC1", "cytotoxicity at 10 µM": -9.61},
      {"compound": "CN(CCN1CCOCC1)C(=O)CCc1cccc(Cl)c1", "cytotoxicity at 10 µM": -6.57},
      {"compound": "CCc1ccc(C(=O)N2CCC(c3nncn3CC)CC2)cc1", "cytotoxicity at 10 µM": -2.95},
      {"compound": "c1cc(C2CCCN2Cc2nnnn2C2CC2)cs1", "note": "(stereo unspecified)", "cytotoxicity at 10 µM": -8.86},
      {"compound": "Cc1nc(CN2CCO[C@@H]3CNCC[C@@H]3C2)cs1", "cytotoxicity at 10 µM": 4.47},
      {"compound": "Cc1ccc(C(=O)N2CCn3c(COCC4CC4)cnc3C2C)s1", "note": "(stereo unspecified)", "cytotoxicity at 10 µM": 5.14},
      {"compound": "Cc1ccc(C(F)(F)F)cc1C(=O)N[C@H]1CN(CCO)C[C@@H]1C1CC1", "cytotoxicity at 10 µM": 0.292},
      {"compound": "Nc1nc(CCCNC(=O)c2ccc(C3CCCNC3)cc2)cs1", "note": "(stereo unspecified)", "cytotoxicity at 10 µM": 2.77},
      {"compound": "O=C1NCCCC12CCN(S(=O)(=O)N1CCOCC1)C2", "note": "(stereo unspecified)", "cytotoxicity at 10 µM": -1.16},
      {"compound": "Cc1nc(O)cc(C2CCN(C(=O)C(C)Cn3nc(C)nc3C)CC2)n1", "note": "(stereo unspecified)", "cytotoxicity at 10 µM": -1.89},
      {"compound": "O=C(CN1CCC2(CCCN(CCO)C2=O)C1)NCCc1ccccc1", "note": "(stereo unspecified)", "cytotoxicity at 10 µM": 0.174},
      {"compound": "COc1cccc(CN(C)C(C)c2ccco2)c1OCCn1ccnc1", "note": "(stereo unspecified)", "cytotoxicity at 10 µM": -0.7},
      {"compound": "CN(CCCO)c1nc(-c2ccc(C(N)=O)cc2)nc2c1CCNC2", "cytotoxicity at 10 µM": -2.86},
      {"compound": "CCOC(=O)C1CCCN(Cc2c[nH]nc2-c2cc3ccccc3o2)C1", "note": "(stereo unspecified)", "cytotoxicity at 10 µM": 3.16},
      {"compound": "CC(Cc1cccnc1)Nc1ncnc2cccc(F)c12", "note": "(stereo unspecified)", "cytotoxicity at 10 µM": 26.3},
      {"compound": "O=C(CCc1cc(O)no1)N1CCC(Cc2ccc(F)cc2)CC1", "cytotoxicity at 10 µM": -0.505},
      {"compound": "Cn1ncc(C2CC(=O)NCc3nc4sccn4c32)c1C1CC1", "note": "(stereo unspecified)", "cytotoxicity at 10 µM": -5.01},
      {"compound": "CN1CCC(Cc2noc(-c3cn(Cc4ccc(F)cc4)nn3)n2)CC1", "cytotoxicity at 10 µM": -4.18},
      {"compound": "Cc1nccnc1N1CC[C@@H](NC(=O)c2cnccn2)[C@H](O)C1", "cytotoxicity at 10 µM": -11.3},
      {"compound": "CCOc1cc(C)nc(N2CCN(C(=O)c3cnc[nH]3)CC2)n1", "cytotoxicity at 10 µM": -11.8},
      {"compound": "CC(C)c1ccc(CCC(=O)N2CCOCC2c2ncon2)cc1", "note": "(stereo unspecified)", "cytotoxicity at 10 µM": -4.56},
      {"compound": "Cc1nnc2n1CCN(C(C(=O)NC1CC1)c1ccc(F)cc1)C2", "note": "(stereo unspecified)", "cytotoxicity at 10 µM": -6.6},
      {"compound": "CCN(CC)C(=O)Cn1ccc2cc(NC(=O)C3CCCCC3)ccc21", "cytotoxicity at 10 µM": -5.04},
      {"compound": "CCc1nc(CN2CCN(C(=O)C3(C#N)CCCC3)CC2)cs1", "cytotoxicity at 10 µM": 0.38},
      {"compound": "CCN1CCN(C2CCN(CC(=O)NCC(F)(F)F)CC2)C1=O", "cytotoxicity at 10 µM": -2.99},
      {"compound": "O=C(Nc1ccc(F)cc1)N1CCN(Cc2noc(C3CC3)n2)CC1", "cytotoxicity at 10 µM": -18.1},
      {"compound": "COCCN1CC(C(=O)NCc2ccnc(-n3cccn3)c2)CC1=O", "note": "(stereo unspecified)", "cytotoxicity at 10 µM": -5.07},
      {"compound": "O=C1CC(N(C(=O)c2ccc3c(c2)CCC3)C2CC2)C(=O)N1", "note": "(stereo unspecified)", "cytotoxicity at 10 µM": -1.99},
      {"compound": "c1ccc(-c2nc(CN3CCOC(Cn4cccn4)C3)no2)cc1", "note": "(stereo unspecified)", "cytotoxicity at 10 µM": 10.1},
      {"compound": "COCCc1noc(CNC2CCc3nc(C(C)C)nn3C2)n1", "note": "(stereo unspecified)", "cytotoxicity at 10 µM": 4.28},
      {"compound": "O=C(N1CCOCC1)N1CCCC2(CCCNC2)C1", "note": "(stereo unspecified)", "cytotoxicity at 10 µM": 0.817},
      {"compound": "O=C([C@H]1CC[C@@H]2[C@@H](CCN2C2CCCC2)O1)N1CCOCC1", "cytotoxicity at 10 µM": 11.5},
      {"compound": "CO[C@H]1CC[C@H]2[C@H]1OCCN2CCOCc1ccccc1", "cytotoxicity at 10 µM": -114},
      {"compound": "Cc1cccc(CN2CCc3cc(C(=O)O)c(N(C)C)nc3CC2)n1", "cytotoxicity at 10 µM": 3.68},
      {"compound": "CN(C)CCN1CCN(Cc2ccco2)Cc2cccnc21", "cytotoxicity at 10 µM": 1.73},
      {"compound": "O=C1CC2(CCN(Cc3ccccn3)C2)CN1c1cncnc1", "note": "(stereo unspecified)", "cytotoxicity at 10 µM": 2.26},
      {"compound": "CNC(=O)CN1CCOCC2(C1)CN(C(=O)CC(C)C)CCO2", "note": "(stereo unspecified)", "cytotoxicity at 10 µM": 3.94},
      {"compound": "O=C1COC2(CCN(C(=O)C3CC=CC3)CC2)CN1Cc1cccnc1", "cytotoxicity at 10 µM": 3.27},
      {"compound": "COc1ncccc1CN1C[C@@H]2COC[C@]2(COCC(=O)N(C)C)C1", "cytotoxicity at 10 µM": 7.81},
      {"compound": "Cc1nc(CN2CC[C@H](OCC3CC3)[C@@H]2Cc2cccnc2)cs1", "cytotoxicity at 10 µM": 0.15},
      {"compound": "COCCNC(=O)[C@H]1CN(Cc2nccs2)C[C@H]2OCC[C@@H]12", "cytotoxicity at 10 µM": -11.6},
      {"compound": "COc1ncccc1CN1CC[C@]2(C[C@@H](OCc3ccccn3)CO2)C1", "cytotoxicity at 10 µM": 4.96},
      {"compound": "Cc1ccc(CN2C[C@@H]3COC[C@@H](CC(=O)N4CCOCC4)[C@@H]3C2)s1", "cytotoxicity at 10 µM": -2.04},
      {"compound": "CCC12CN3CC(C)(CN(C1)C3c1[nH]c(=O)[nH]c(=O)c1C)C2=O", "note": "(stereo unspecified)", "cytotoxicity at 10 µM": 6.35}
    ]}
  ]
}
